pIC50: −log10 of the molar value. Calls of active or inactive are those of the source. The calls are words filed in the database; no cut-off is given here. Where a SMILES comes first, the peptide text is derived from it. [ ]: non-standard residue; d: D form. The star is where a group is joined. FITC = O=C1OC2(c3ccc(O)cc3Oc3cc(O)ccc32)c2ccc(NC(=S)*)cc21; 2Nal = N[C@@H](Cc1ccc2ccccc2c1)C(=O)O; AEEA = NCCOCCOCC(=O)O
Key:
COS-1 [1] = test: Inhibition of GRTH phosphorylation (unknown origin) expressed in COS-1 cells assessed as reduction in pGRTH protein level at 5 to 100 uM measured after 16 hrs by western blot analysis; type: cell-based; details: Homo sapiens, dose 5-100 µM
Procedure, shortened: (§1)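 COS-1 cells stably expressing human GRTH-V5-His at ~90% confluence. Peptides dissolved in water and given at 5, 20, 60 or 100 μM for 16 h, or at 100 μM for 4, 8, 16 or 24 h. 30 μg protein per sample was blotted with a rabbit phospho-T239-specific GRTH antibody. 61 kDa pGRTH band normalized to β-actin; three independent experiments; ANOVA with Tukey test.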

[2] = Drug uptake in nucleus of African green monkey COS-1 cells assessed as compound accumulation in nucleus at 20 uM incubated for 4 hrs in presence of FITC-labelled peptide by DAPI staining based inverted phase contrast fluorescence microscope analysis; type: ADME, subcellular; details: chlorocebus aethiops, cos-1, 4 h
Procedure, shortened: (§2)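 Stable GRTH-expressing COS-1 cells grown overnight on coverslips, then given 20 μM FITC-tagged peptide for 4 h. After PBS wash they were fixed in 50% then 100% methanol, 1 min each, and mounted with DAPI. Green signal in cytoplasm and nucleus was viewed by inverted fluorescence microscopy.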

Mus musculus [3] = species: Mus musculus; test: Inhibition of GRTH phosphorylation in mouse seminiferous tubule of testis assessed as reduction in pGRTH protein level at 100 uM measured after 16 hrs by western blot analysis; type: tissue-based
Procedure, shortened: (§3)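 Seminiferous tubules from adult mice (90 days old) in medium 199, 4 h, then 100 μM peptide for 16 h. Lysates were blotted with phospho-specific GRTH antibody. pGRTH band normalized to β-actin and compared with untreated tubules; n = 3.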

[4] = Drug uptake in cytoplasm of African green monkey COS-1 cells assessed as compound accumulation in cytoplasm at 20 uM incubated for 4 hrs in presence of FITC-labelled peptide by DAPI staining based inverted phase contrast fluorescence microscope analysis; type: ADME, subcellular; details: chlorocebus aethiops, cos-1, 4 h; procedure, shortened: as §2
[5] = Drug uptake in mouse seminiferous tubule of testis at 100 uM incubated for 16 hrs by immunofluorescence microscopic analysis; type: ADME, tissue-based; details: in vitro
Procedure, shortened: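 Seminiferous tubules from decapsulated testes of 90-day-old mice were segmented and placed in medium 199. After 4 h, 100 μM FITC-tagged peptide was added for 16 h. Tubules were PBS-washed, mounted with antifade and imaged by fluorescence microscopy.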

COS-1 [6] = test: Inhibition of PKA-induced GRTH phosphorylation (unknown origin) expressed in COS-1 cells at 100 uM stimulated with PKA for 24 hrs followed by peptide addition and incubated overnight by Western blot analysis; type: cell-based; details: Homo sapiens
Procedure, shortened: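 Stable GRTH COS-1 cells at 0.3 × 10^6/well were transfected with PKAα catalytic subunit plasmid (3 μg/well), or with empty plasmid, and grown 24 h. Peptide was then added at 100 μM overnight at 37 °C. pGRTH was detected by western blot with phospho-specific antibody (1:1000) and normalized to β-actin; three experiments.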

COS-1 [7] = test: Binding affinity to GRTH (unknown origin) expressed in COS-1 cell lysate assessed as thermostabilization of protein at 40 uM incubated for 16 hrs followed by heating at 40 to 70 degree C for 3 mins by CETSA based western blot analysis; type: subcellular; details: Homo sapiens
Procedure, shortened: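 Lysate of COS-1 cells stably carrying human GRTH-V5-His, made with protease/phosphatase inhibitor and cleared by centrifugation, then diluted in lysis buffer. Peptide added to 40 μM and rotated 16 h at 4 °C. Aliquots were heated 3 min at 40–70 °C and cooled 3 min at room temperature, then spun. Soluble non-phospho GRTH was read by western blot; 40 °C sample served as reference; n = 3.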

COS-1 [8] = test: Binding affinity to mCherry labelled GRTH (unknown origin) expressed in COS-1 cells assessed as increase in fluorescence intensity of donor peptide FITC in bleached region at 15 uM followed by acceptor photobleaching measured after 16 hrs by inverted microscope based live cell imaging analysis; details: Homo sapiens
Procedure, shortened: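 COS-1 cells carrying an mCherry-human GRTH fusion, in glass-bottom dishes, exposed to 15 μM FITC-labelled peptide for 16 h, then imaged live. mCherry was excited at 561 nm and FITC at 488 nm (emission 500–550 nm). ROIs were bleached in the acceptor channel at 514 nm, 100% power, 10 iterations. FRET efficiency E% = 100 × (FITC postbleach − FITC prebleach)/FITC postbleach.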

COS-1 [9] = test: Cytotoxicity against African green monkey COS-1 cell assessed as reduction in cell viability incubated for 24 hrs by CellTiter 96 non-radioactive cell proliferation assay; type: cell-based; details: Chlorocebus aethiops, COS-1, 24 h
Procedure, shortened: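 COS-1 cells stably expressing human GRTH, seeded at 0.01 × 10^6/well and left 16 h. Peptides at 10, 50, 100, 250 and 500 μM for 24 h at 37 °C with 5% CO2. Tetrazolium dye was then added for 4 h, reaction stopped, absorbance read at 570 nm. Viability taken as % of control OD; IC50 by linear regression of dose–response.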

COS-1 [10] = test: Inhibition of GRTH phosphorylation (unknown origin) expressed in COS-1 cells assessed as reduction in pGRTH protein level at 100 uM measured after 16 to 24 hrs by western blot analysis; type: cell-based; details: Homo sapiens, time 16-24 hrs; procedure, shortened: as §1
COS-1 [11] = test: Inhibition of GRTH phosphorylation (unknown origin) expressed in COS-1 cells assessed as reduction in pGRTH protein level measured after 16 hrs by western blot analysis; type: cell-based; details: Homo sapiens; procedure, shortened: as §1
COS-1 [12] = test: Inhibition of GRTH phosphorylation (unknown origin) expressed in COS-1 cells assessed as reduction in pGRTH protein level at 100 uM measured after 24 hrs by western blot analysis; type: cell-based; details: Homo sapiens; procedure, shortened: as §1
COS-1 [13] = test: Inhibition of GRTH phosphorylation (unknown origin) expressed in COS-1 cells assessed as reduction in pGRTH protein level at 100 uM measured after 8 to 16 hrs by western blot analysis; type: cell-based; details: Homo sapiens, time 8-16 hrs; procedure, shortened: as §1
Mus musculus [14] = species: Mus musculus; test: Inhibition of GRTH phosphorylation in mouse seminiferous tubule of testis assessed as reduction in pGRTH protein level at 100 uM measured after 16 hrs by western blot analysis relative to control; type: tissue-based; procedure, shortened: as §3

SMILES | Drug uptake [2] | Drug uptake [4] | Drug uptake [5] | Activity (COS-1 [7]) | inhibition (COS-1 [1]) | inhibition (Mus musculus [3]) | inhibition (COS-1 [6]) | Activity (COS-1 [8]) | pIC50 (COS-1 [9]) | inhibition (COS-1 [10]) | inhibition (COS-1 [11]) | inhibition (COS-1 [12]) | inhibition (COS-1 [13]) | inhibition (Mus musculus [14]) [%]
O=C(O)CC[C@@H]1NC(=O)CNC(=O)[C@H](Cc2ccc3ccccc3c2)NC(=O)[C@H](Cc2ccccc2)NC(=O)COCCOCCNC(=O)[C@H](CCCCNC(=S)Nc2ccc3c(c2)C(=O)OC32c3ccc(O)cc3Oc3cc(O)ccc32)NC(=O)[C@H](CCC(=O)O)NC(=O)[C@H](CCC(=O)O)NC1=O (cyclo([2Nal]GEEEK(FITC)[AEEA]F)) | Active | Active | Active | inactive | inactive | inactive | inactive | inactive | – | – | – | – | – | –
N=C(N)NCCC[C@@H]1NC(=O)CNC(=O)[C@H](Cc2ccc3ccccc3c2)NC(=O)[C@H](Cc2ccccc2)NC(=O)COCCOCCNC(=O)CNC(=O)[C@H](CCCNC(=N)N)NC(=O)[C@H](CCCNC(=N)N)NC1=O (cyclo([2Nal]GRRRG[AEEA]F)) | – | – | – | – | – | – | – | – | 3.41 | Active | Dose-Dependent Effect | Active | – | –
N=C(N)NCCC[C@@H]1NC(=O)CNC(=O)[C@H](Cc2ccc3ccccc3c2)NC(=O)[C@H](Cc2ccccc2)NC(=O)COCCOCCNC(=O)[C@H](CCCCNC(=S)Nc2ccc3c(c2)C(=O)OC32c3ccc(O)cc3Oc3cc(O)ccc32)NC(=O)[C@H](CCCNC(=N)N)NC(=O)[C@H](CCCNC(=N)N)NC1=O (cyclo([2Nal]GRRRK(FITC)[AEEA]F)) | Active | Active | Active | Active | – | – | Active | Active | 3.51 | – | Dose-Dependent Effect | Active | Active | –
N=C(N)NCCC[C@@H]1NC(=O)CNC(=O)CNC(=O)CNC(=O)COCCOCCNC(=O)[C@H](CCCCNC(=S)Nc2ccc3c(c2)C(=O)OC32c3ccc(O)cc3Oc3cc(O)ccc32)NC(=O)[C@H](CCCNC(=N)N)NC(=O)[C@H](CCCNC(=N)N)NC1=O (cyclo([AEEA]GGGRRRK(FITC))) | Active | Active | Active | – | inactive | inactive | – | – | – | – | – | – | – | –

More lines, main results first:

Drug uptake [2] | Drug uptake [4] | Drug uptake [5] | Activity (COS-1 [7]) | SMILES | inhibition (COS-1 [1]) | inhibition (Mus musculus [3]) | inhibition (COS-1 [6]) | Activity (COS-1 [8]) | pIC50 (COS-1 [9]) | inhibition (COS-1 [10]) | inhibition (COS-1 [11]) | inhibition (COS-1 [12]) | inhibition (COS-1 [13]) | inhibition (Mus musculus [14]) [%]
Not Active | Not Active | Active | – | N=C(N)NCCC[C@H](NC(=O)CNC(=O)[C@H](Cc1ccc2ccccc2c1)NC(=O)[C@@H](N)Cc1ccccc1)C(=O)N[C@@H](CCCNC(=N)N)C(=O)N[C@@H](CCCNC(=N)N)C(=O)N[C@@H](CCCCNC(=S)Nc1ccc2c(c1)C(=O)OC21c2ccc(O)cc2Oc2cc(O)ccc21)C(=O)NCCOCCOCC(=O)O (H-F[2Nal]GRRRK(FITC)[AEEA]-OH) | inactive | inactive | – | – | – | – | – | – | – | –
Active | Active | Active | Active | N=C(N)NCCC[C@@H]1NC(=O)CNC(=O)[C@H](Cc2ccc3ccccc3c2)NC(=O)[C@H](Cc2ccccc2)NC(=O)COCCOCCNC(=O)[C@@H](CCCCNC(=S)Nc2ccc3c(c2)C(=O)OC32c3ccc(O)cc3Oc3cc(O)ccc32)NC(=O)[C@H](CCCNC(=N)N)NC(=O)[C@H](CCCNC(=N)N)NC1=O (cyclo([2Nal]GRRR[dK](FITC)[AEEA]F)) | – | – | Active | Active | 3.48 | – | Dose-Dependent Effect | inactive | Active | 60

— ChEMBL document CHEMBL5030548, “Blockade of GRTH/DDX25 Phosphorylation by Cyclic Peptides Provides an Avenue for Developing a Nonhormonal Male Contraceptive” (J Med Chem, 2021)
